Molecules are shown by their SMILES. A number with no mark means an inactive call. Inconclusive results are not listed. Activity calls are given as the source filed them.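 How the source made its calls, unless noted: active means viability increase at or above a cutoff of the median across tested compounds plus 3 SD (cut at about 8.5% in these data, passing the limit was not always enough); inconclusive means some gains above the cutoff, reason not given; inactive means the rest.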

A short description of assay [1]: OD615 S. cerevisiae growth inhibition, permissive medium, pilot counter-assay, permissive growth control for S. cerevisiae lifespan shortening project (AID 705;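 active means growth inhibition above 25% in both replicates, a cutoff set 3 SD above the mean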). Conditions: OD615, 24 h, at 10 µM, stronger effect = higher value. In a few lines: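 assay system = Saccharomyces cerevisiae strain carrying genetically modified DeaD replicative-lifespan system | medium = SC raffinose/galactose permissive medium | dosing = 10 µM single dose, 0.25% DMSO | schedule = 24 h compound exposure at 30 °C after 4 h pre-growth | measured by = OD at 615 nm | read-out basis = growth inhibition from lowered OD615 after 24 h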

A short description of assay [2]: Restrictive medium S. cerevisiae growth inhibition, OD615, pilot screen of yeast lifespan reduction project, restrictive growth control (AID 706;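 active means growth inhibition above a set limit, 3 SD over mean compound inhibition, in both replicates, cut at about 43% in these data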;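 further: modified DeaD lifespan yeast strain shifted to restrictive glucose medium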). As to conditions: OD615, 48 h, at 10 µM, stronger effect = higher value. In outline:
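Buffer or medium: CSMM-D glucose medium. Material: genetically modified Saccharomyces cerevisiae, DeaD replicative lifespan assay strain. Times: 48 h compound exposure at 30 °C. Measured by: optical density at 615 nm.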

Assay [3] is described as follows: viability gain of MRP-1-high H69AR cells under doxorubicin, pilot screen, MRP-1 activator project, CellTiter-Glo, duplicate (AID 807).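 Further: compound pretreatment 18-22 h then 72 h combined with doxorubicin; 0% = doxorubicin alone and 100% = vehicle without doxorubicin.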 Conditions: H69AR viability with doxorubicin, CellTiter-Glo luminescence; at 10 µM; stronger effect = higher value.
Assay [4] is described as follows: growth suppression of beta-catenin knockout HCT116, pilot screen, human colon tumor cells (AID 823;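 active means cell viability at or below a set limit in both duplicate runs, the limit being the all-compound median minus 4 SD, cut at about 23% in these data, passing the limit was not always enough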;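 further: 0% = wells killed by 20 µM Hyamine and 100% = untreated DMSO cell wells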). Conditions: CellTiter-Glo, 60 h, at 10 µM, stronger effect = lower value.
Assay [5] can be described thus: growth suppression of PTEN-deleted HCT116, pilot screen, cell-based, HCT116 clonal line, CellTiter-Glo (AID 824;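 active means viability at or below 27.92% in each of two runs, the all-compound median minus 4 SD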;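 further: 0% = 20 µM Hyamine control and 100% = vehicle cell control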). As to conditions: 60 h, at 10 µM, stronger effect = lower value.
A short description of assay [6]: inhibitors of the yeast RAM network, pilot screen, dse1pr::URA3 reporter, 5-FOA selection (AID 869;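 active means inhibition over a set limit, the all-compound mean plus 3 SD, in both replicate runs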;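 further: 0% = DMSO wells with no growth and 100% = 10 µM 1-NA-PP1 with full growth; RAM network block rescues cells from 5-FOA so hits raise OD615 growth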). Conditions: S. cerevisiae dse1pr::URA3 5-FOA growth, OD615, 2 d; at 10 µM; stronger effect = higher value; strain carries analog-sensitive mutant Cbk1 kinase.
Assay [7] can be described thus: RAM signaling pathway blockade in yeast – S. cerevisiae, Pdr1DBD-CYC8 efflux-inhibited sensitized strain, primary screen (AID 1298;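 active means RAM network inhibition above 8.4% in each of two replicates, 3 SD over the compound average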;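 further: 0% = DMSO untreated cells without growth and 100% = 10 µM 1-NA-PP1 full growth; higher means more yeast growth rescued from 5-FOA killing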). As to conditions: S. cerevisiae cbk1-as DSE1-URA3 strain, 5-FOA growth OD615, 2 d; at 50 µM; stronger effect = higher value.

Regarding `Clc1ccc(-c2nnc(N3CCCC3)nn2)cc1`, the growth inhibition was -7.18% in assay [1] and 4.79% in assay [2]. Further, the viability increase in assay [3] was -2.71%. The values for the viability in assay [4] and in assay [5] were 86.6% and 92.2%, respectively. For the same molecule, in assay [6], the inhibition is 0.995%. Further, the RAM network inhibition in assay [7] is 0.52%.
Take `O=C(c1ccco1)N1CCN=C1SCc1cccc(Cl)c1`: the results for the growth inhibition in assay [1] and in assay [2] were -1.8% and 14%, respectively. The viability increase in assay [3] was 1.56%. The viability is 87.3% in assay [4] and 91.9% in assay [5]. Also, the inhibition in assay [6] was 0.89%. The RAM network inhibition in assay [7] is 0.26%.
In the case of `COC(=O)CSc1nc2ccccc2o1`, the growth inhibition in assay [1] is -7.46%; in assay [2], -18.7%. Further, the viability increase in assay [3] is -1.43%. Moreover, the results for the viability in assay [4] and in assay [5] were 97.8% and 96.3%, respectively. In addition, in assay [6], the inhibition was 1.3%. Also, in assay [7], the RAM network inhibition was 1.45%.
In the case of `COc1ccc(NC2c3ccccc3C(=O)N2Cc2ccco2)cc1OC` (stereo unspecified), the figures for the growth inhibition in assay [1] and in assay [2] were 6.53% and 6.86%, respectively. For the same molecule, the viability increase in assay [3] is -3.63%. Moreover, the results for the viability in assay [4] and in assay [5] were 97.5% and 89.7%, respectively. Further, the inhibition in assay [6] is 0.985%. In addition, in assay [7], the RAM network inhibition is 3.72%.
As to `O=C(c1cc(-c2ccc(O)cc2)on1)N1CCCc2ccccc21`, the growth inhibition was -15.5% in assay [1] and 12.2% in assay [2]. In addition, the viability increase in assay [3] was -5.72%. In addition, the viability in assay [4] is 92.6%; in assay [5] it was 88.3%. In addition, the inhibition in assay [6] is 0.66%. Also, the RAM network inhibition in assay [7] was 1.51%.
On to `O=C1CSC(=O)N1CC(O)COc1ccc(Cl)cc1` (stereo unspecified), for which the values for the growth inhibition in assay [1] and in assay [2] were 0.955% and -20.5%, respectively. Besides, the viability increase in assay [3] is 3.19%. For the same molecule, the values for the viability in assay [4] and in assay [5] were 102% and 91.9%, respectively. Moreover, the inhibition in assay [6] was 0.995%. The RAM network inhibition in assay [7] is 1.1%.
On to `Nc1nc(Nc2cccc(F)c2)nc2ccccc12`, for which the growth inhibition in assay [1] was -11.6%; in assay [2], -30.8%. Also, the viability increase in assay [3] is -5.76%. Besides, the viability is 70.3% in assay [4] and 67.6% in assay [5]. For the same molecule, the inhibition in assay [6] is 1.88%. Further, in assay [7], the RAM network inhibition is 4.92%.
Regarding `Brc1cccc(-c2nnc3sc(CNCc4ccco4)cn23)c1`, the growth inhibition in assay [1] was 1.61%; in assay [2], 47.3% (active). The viability increase in assay [3] is -4.13%. Moreover, the values for the viability in assay [4] and in assay [5] were 94.2% and 99.3%, respectively. Besides, the inhibition in assay [6] is 1.97%. Further, in assay [7], the RAM network inhibition is 8.75%.
Regarding `C=C(C)CSc1nnc(-c2cccc(Cl)c2)n1N`, the results for the growth inhibition in assay [1] and in assay [2] were 3.94% and 14.4%, respectively. Further, the viability increase in assay [3] was 0.23%. In addition, the viability in assay [4] is 95.9%; in assay [5] it was 91.5%. Also, the inhibition in assay [6] was 1.77%. The RAM network inhibition in assay [7] was -0.48%.
As to `Cc1ccc2cc(-c3noc(C4CCCCC4)n3)c(=O)[nH]c2c1`, the growth inhibition in assay [1] was -10.9%; in assay [2] it was -13%. Besides, in assay [3], the viability increase is -2.36%. The figures for the viability in assay [4] and in assay [5] were 112% and 104%, respectively. Moreover, the inhibition in assay [6] was 3.56%. Further, the RAM network inhibition in assay [7] was 4.76%.
Regarding `O=C(CC12CC3CC(CC(C3)C1)C2)NCO`, the growth inhibition in assay [1] is 4.32%; in assay [2], 5.98%. Moreover, the viability increase in assay [3] is 0.63%. Also, the viability was 100% in assay [4] and 104% in assay [5]. Besides, the inhibition in assay [6] was 1.92%. The RAM network inhibition in assay [7] is -1.39%.
Consider `CCOc1cc(C(=O)Nc2nnc(C)s2)cc(OCC)c1OCC`, for which the growth inhibition in assay [1] is -0.31%; in assay [2] it was 0.555%. For the same molecule, the viability increase in assay [3] is -4.22%. In addition, the viability in assay [4] was 108%; in assay [5], 97.7%. In assay [6], the inhibition was 0.43%. Also, in assay [7], the RAM network inhibition is 0.63%.
`O=C(Cn1c(S(=O)(=O)Cc2ccccc2)nc2ccccc21)N1CCCCC1`: the growth inhibition is -5.32% in assay [1] and 2.88% in assay [2]. Moreover, the viability increase in assay [3] is -6.5%. For the same molecule, the viability in assay [4] is 107%; in assay [5] it was 99.3%. For the same molecule, the inhibition in assay [6] is -0.04%. Also, the RAM network inhibition in assay [7] was 3.73%.
For the molecule `O=C(NC(O)C(=O)c1ccccc1)c1cccs1` (stereo unspecified), the growth inhibition in assay [1] is 5.04%; in assay [2], -5.63%. Also, the viability increase in assay [3] was -3.2%. For the same molecule, the results for the viability in assay [4] and in assay [5] were 95.4% and 101%, respectively. For the same molecule, the inhibition in assay [6] was 1.66%. Besides, in assay [7], the RAM network inhibition was 2.71%.
As for `O=C(Nc1ccc(Oc2ccccc2)cc1)c1cnc2n(c1=O)CCS2`, the growth inhibition in assay [1] was -16.5%; in assay [2], -12.6%. Besides, in assay [3], the viability increase was 5.46%. Moreover, the viability is 68.8% in assay [4] and 65.9% in assay [5]. For the same molecule, the inhibition in assay [6] was 3.62%. Also, the RAM network inhibition in assay [7] is 8.2%.
Turning to `CCCS(=O)(=O)c1nc(S(=O)(=O)c2ccc(C)cc2)c(NCCCN2CCOCC2)s1`, the figures for the growth inhibition in assay [1] and in assay [2] were 0.84% and -0.48%, respectively. Also, the viability increase in assay [3] is -1.8%. Also, the viability in assay [4] was 91.8%; in assay [5] it was 99.9%. Moreover, the inhibition in assay [6] is 0.475%. Also, the RAM network inhibition in assay [7] is 5.15%.
Turning to `CC1CN(c2cc(=O)n(Cc3ccc(F)cc3)c(=O)[nH]2)CC(C)O1` (stereo unspecified), the growth inhibition in assay [1] is 5.64%; in assay [2], -6.42%. The viability increase in assay [3] is 0.06%. Further, the viability in assay [4] was 99.4%; in assay [5] it was 105%. The inhibition in assay [6] is 1.31%. The RAM network inhibition in assay [7] is -0.24%.
For the molecule `CCOc1ccc(CCNC(=O)c2nnc(Cc3ccc(F)cc3)o2)cc1OCC`, the growth inhibition was -5.33% in assay [1] and 7.65% in assay [2]. Further, the viability increase in assay [3] is -2.55%. Moreover, the viability is 103% in assay [4] and 95.2% in assay [5]. Further, in assay [6], the inhibition was 1.5%. The RAM network inhibition in assay [7] is 5.06%.

For the origin of these results see PubChem BioAssay.
